KCC2 mod: KCC2 (human) Cl- transport modulation; Q9H2X9; KCC2 cells, thallium flux FluoZin-2 fluorescence; B-score of Tl+ flux slope (higher = more flux/activation; lower = inhibition) at 10 µM; actives 2.2% (n = 190,000); AID 1456;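 active = thallium flux slope and its plate-corrected score both differing from the plate sample mean at a set confidence after two filtering rounds, in either direction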;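 also: slope of fluorescence scaled to starting intensity during 10 to 20 s after thallium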
CHT block: inhibitors of human choline transporter CHT. Q9GZV3. CHT-expressing cells, membrane potential dye, choline response; stronger effect = lower value. B-score at 10 µM. actives 0.86% (n = 310,000). AID 488975;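 active = B-score over 3 SD under the library average, and starting fluorescence ratio not unusually high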;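 also: choline stimulus applied at its EC90 after an EC20 pre-addition; B-score computed on integrated fluorescence ratio after choline addition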
CHT allo act: allosterically activates the human high affinity choline transporter; CHT-expressing cells, membrane potential dye, choline EC20; stronger effect = higher value; LV-AA mutant CHT in HEK293 cells; actives 0.49% (n = 310,000); B-score at 10 µM; Q9GZV3;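 active = initial fluorescence not abnormally high and integrated response B-score, plate-corrected, over 3 SD above library mean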
Rad51 HR inh: Rad51 (human) homologous recombination inhibition | AID 1385 | hRad51 DNA strand exchange, fluorescence dequenching | inhibition, % at 10 µM | actives 0.085% (n = 200,000);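 active = inhibition above 40% at the single screening dose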;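 also: 0% = DMSO control wells and 100% = blanks with heterologous ssDNA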
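System: hRad51 filaments on single-stranded DNA; reagent: Fluorescein- and BHQ1-tagged 47-mer duplex; compound dosing: one concentration, 10 µM final; timing: filaments 15 min 37 °C, then compound 30 min; measured by: fluorescein emission 520 nm, excitation 485 nm; benchmarks: per-plate controls and blanks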
CHT block conf: confirmation of human choline transporter CHT inhibitors; shares compounds with CHT block; CHT-expressing cells, choline membrane potential dye; LV-to-AA substituted CHT, HEK293 cells; CHT activity remaining % of control (stronger effect = lower value), % at 10 µM; actives 70% (n = 2,400);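 active = choline transporter activity left, mean of duplicates at 10 µM, below buffer-only control mean minus 3 SD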;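 also: depolarization triggered by choline at its EC90 following an EC20 pre-addition; 0% = hemicholinium-3 full block and 100% = buffer-only control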
HEK293 CHT ctr: activity in parental HEK293 cells lacking CHT; shares compounds with CHT block; membrane potential dye, choline response; active = decrease or increase beyond buffer ±3SD; membrane potential ratio readout (active if shifted either direction beyond buffer ±3SD; no single direction) at 10 µM; actives 4% (n = 2,400); AID 493222;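 also: parental cells lack the transporter so any hit is non-specific; ratio is peak minus trough fluorescence over baseline after EC90 choline challenge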
* = called active by the depositor; i = inactive; · = no result given. Only some compounds are listed: those with a hit (about 2.6% of all), similar ones and a draw of the others.

SMILES	KCC2 mod	CHT block	CHT allo act	Rad51 HR inh	CHT block conf	HEK293 CHT ctr
CN(C)S(=O)(=O)c1cccc(C(=O)Nc2ccc3c(c2)CCC3)c1	·	i	i	·	·	·
NC(=O)c1cc(S(=O)(=O)NCCc2ccc(Cl)cc2)cs1	·	i	i	·	·	·
Oc1c(Br)cc(Br)cc1C=Nc1ccc2[nH]ncc2c1	-1.04	-5.56*	i	-26.2	65.4%*	i
CCCCCn1c(CCNC(=O)CCC)nc2ccccc21	0.109	-6.16*	i	-5.6	60.0%*	i
Cc1cc(C)c(C#N)c(N)n1	0.762	-8.64*	i	-4.7	i	i
CCN(c1cccc(C)c1)S(=O)(=O)c1cc2c3c(c1)CCN3C(=O)CC2	·	i	i	·	·	·
O=C(Nc1nc2ccsc2c(=O)s1)c1ccc(F)cc1Cl	1.35	i	i	19.8	·	·
C/C(=N\Nc1ccccn1)c1ccc(OC(F)F)cc1	-1.04	i	i	·	·	·
CCc1c(C2(O)CCCCC2)[nH]c2cc(C(F)(F)F)ccc12	·	-5.71*	i	·	52.7%*	i
CN1CCCN(c2ncnc3scc(-c4ccc(F)cc4)c23)CC1	0.25	-10.4*	i	2.8	24.0%*	i
O=S(=O)(NCCCSc1ccccc1)c1ccccc1F	·	i	i	·	·	·
CCOC(=O)Cc1csc(N/C(=N/S(=O)(=O)c2ccc(F)cc2F)c2ccccc2)n1	0.392	-6.78*	i	-2.5	63.1%*	i
NC(=S)c1ncc(C(F)(F)F)cc1Cl	1.18	i	i	-5.9	·	·
CN1CCN(C(=O)CCN2C(=O)S/C(=C/c3ccc(Cl)cc3)C2=O)CC1	1.06	-6.47*	i	0.8	50.4%*	i
Cc1c(C#N)c(NC(=O)CCl)n(Cc2cccs2)c1C	0.318	-6.13*	i	-21.1	i	i
COc1ccc(C2(C(=O)Nc3ccc(S(=O)(=O)Nc4nc(C)cc(C)n4)cc3)CCCC2)cc1OC	0.0365	-7.7*	i	3.0	28.6%*	i
COc1ccc(CCN=C(N)NS(=O)(=O)c2ccccc2)cc1OC	-0.48	i	i	2.9	·	·
N#Cc1cccc(S(=O)(=O)NCC(=O)OCC(=O)c2ccc[nH]2)c1	-0.863	i	i	6.8	·	·
CC(NS(=O)(=O)/C=C/c1ccccc1)c1ccccc1 (stereo unspecified)	-1.55	i	i	4.4	·	·
CC(=O)NCCOC(=O)Nc1ccncc1	1.62	i	i	·	·	·
COc1ccc(N(C(=O)Cn2nnc3ccccc32)C(C(=O)NCc2ccco2)c2ccncc2)cc1 (stereo unspecified)	·	-10*	i	·	i	i
COc1cccc(C(=O)CSc2nnc(COc3cccc4cccnc34)o2)c1	-3.49	i	i	-6.2	·	·
COc1ccc(-c2nc3cc([N+](=O)[O-])ccc3o2)cc1	0.728	-5.19*	i	·	i	i
CC(C)c1c(C(=O)N/N=C/c2cccc(OCc3ccc(F)cc3)c2)nnn1-c1nonc1N	·	-6.63*	i	·	68.0%*	i
CC(=O)Cc1nsc(NC(=O)c2cccs2)n1	1.21	i	i	-0.1	·	·
SMILES	KCC2 mod	CHT block	CHT allo act	Rad51 HR inh	CHT block conf	HEK293 CHT ctr
COc1cc(C=O)cc(Cl)c1OC(=O)N1CCOCC1	·	i	i	·	·	·
O=C(Nc1nc2cc3c(cc2s1)OCO3)C1CC1	0.592	i	i	12.2	·	·
CCc1c(C)nc(N2CCN(c3ccccc3F)CC2)[nH]c1=O	·	i	i	·	·	·
Cc1ccc(C(=O)NCC(=O)N2CCC(Cc3ccccc3)CC2)cc1	·	-5.25*	i	·	59.2%*	i
COc1cc(Cl)ccc1OCc1cc(C(=O)N[C@H]2CCCCNC2=O)no1	·	i	i	·	·	·
COc1ccc(-c2cc(C#N)nc(N3CCN(C)CC3)n2)cc1	-0.279	i	i	·	·	·
O=C(OCC(=O)N1CCCc2ccccc21)c1cnc(Cl)c(Cl)c1	-0.773	-5.67*	i	4.9	i	i
Cc1cccc(-c2nc(CN3CCCC(C(=O)NC4CCCC4)C3)c(C)o2)c1 (stereo unspecified)	-0.683	-5.1*	i	6.5	i	i
COc1ccc(C(=O)N(C)C2CCCc3ccccc32)cc1OC1CCN(C(C)C)CC1 (stereo unspecified)	·	-9.97*	i	·	14.5%*	i
O=C(c1cccc(Oc2ccc([N+](=O)[O-])cc2Cl)c1)N1CCCCC1	-1.82	-7.37*	i	-2.4	47.5%*	i
S=C(Nc1ccccc1Cl)N1CCN(c2ccccn2)CC1	·	i	i	·	·	·
Cc1ccccc1C(=O)OC(C)CN1CCN(C)CC1 (stereo unspecified)	-0.646	-6.11*	i	1.4	46.1%*	i
CC1=NN(c2cccc(Cl)c2)C(=O)C1	0.127	i	i	22.1	i	i
CCCCCn1c(=O)c(F)cn(Cc2ccc(OC)c([N+](=O)[O-])c2)c1=O	0.231	-7.56*	i	3.7	53.6%*	i
COc1ccc(C(CCN2CCCC2)c2c(OC)cc(OC)c3c(-c4ccccc4)cc(=O)oc23)cc1 (stereo unspecified)	0.74	-5.18*	i	12.8	51.3%*	i
CC1CCN(S(=O)(=O)c2nnc(NC(=O)c3cccc(Cl)c3)s2)CC1	·	-6.56*	i	·	i	i
COCc1nc2ccccc2n1Cc1cccc(C)c1	-1.06	i	i	-3.7	·	·
COc1cc(S(=O)(=O)N(Cc2cccnc2)Cc2cccc(OC)c2OC)ccc1-n1cnnn1	-0.0503	i	i	3.9	·	·
CC1CCCCC1NC(=O)c1c(O)nc2ccccn2c1=O (stereo unspecified)	·	-7.09*	i	·	60.3%*	i
CCCc1cc(=O)oc2cc(OCC(=O)NCCCn3ccnc3)c(Cl)cc12	·	i	i	·	·	·
COc1ccc(OC)c(NC(=O)CCC(=O)Oc2ccc(C)cc2)c1	·	i	i	·	·	·
